What was measured:
MCF-7 cells [1] = assay: Zinc chloride rescue of growth inhibition, MTT assay in MCF-7; format: cell-based, human; conditions: for Growth inhibitory activity in presence of zinc chloride: compound at its IC50, ZnCl2 600 nM to 75 μM, 5 days, MCF-7
[2] = cited from earlier work
[3] = target: recombinant wild type human BCA2 (Homo sapiens, UniProt Q9Y4L5); assay: Recombinant BCA2 autoubiquitination assay; format: biochemical; conditions: 50 μM compound, 30 min preincubation
Method in brief: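 Test compound stocks (10 mM in DMSO) were diluted in reaction buffer and preincubated with 10 ng recombinant His-BCA2 (final 5 or 50 μM) for 30 min at room temperature. ATP (20 mM stock), ubiquitin (1 μg), rabbit E1 (20 ng) and human UbcH5b (20 ng) were added in Tris-HCl pH 8.0/DTT/MgCl2 buffer. Reactions ran 1 h at 30 °C, then SDS-PAGE and anti-ubiquitin immunoblot.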

BCA2 = BCA2 (Homo sapiens, UniProt Q9Y4L5); assay: Endogenous BCA2 protein stability in MCF-7 cells; format: cell-based; conditions: 16 hrs exposure at IC100 concentration, compound alone
BCA2, sequence (Q9Y4L5 whole entry): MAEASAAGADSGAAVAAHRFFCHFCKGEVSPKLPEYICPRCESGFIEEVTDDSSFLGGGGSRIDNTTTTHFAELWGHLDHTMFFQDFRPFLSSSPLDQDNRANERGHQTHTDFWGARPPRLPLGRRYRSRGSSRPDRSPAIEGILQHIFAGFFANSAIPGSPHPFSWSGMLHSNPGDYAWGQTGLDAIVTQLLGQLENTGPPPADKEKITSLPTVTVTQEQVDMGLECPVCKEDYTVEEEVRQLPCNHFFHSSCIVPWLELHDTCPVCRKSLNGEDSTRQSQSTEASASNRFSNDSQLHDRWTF
Method in brief: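 MCF-7 cells (1×10^6) were seeded and grown overnight, then exposed for 16 h to test compound alone, or with cycloheximide (100 μM) and/or a proteasome inhibitor (10 μM). DMSO vehicle controls ran for 16 h. Whole-cell lysates were immunoblotted with in-house anti-BCA2 antibodies, using beta-actin as the loading control.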

T47D cells = assay: MTT proliferation assay, T47D; format: cell-based, human; conditions: 72 hour drug exposure (footnote a), BCA2 +ve, ER +ve
Method in brief: (§1)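 Exponentially growing cells were kept in RPMI 1640 with 10% heat-inactivated FBS at 37 °C and 5% CO2. They were dosed with test compound from 0.00001 to 10 μM and read by MTT. Each compound was tested in triplicate. Active compounds had three independent experiments, reported as mean ± SD. IC50 and IC100 were read from growth curves.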

MCF-7 cells [4] = assay: MTT proliferation assay, MCF-7; format: cell-based, human; conditions: for Mean IC50 ±SD in MCF-7: MTT assay, 72 hour drug exposure (footnote a), BCA2 +ve, ER +ve, three independent experiments; for IC100 (100% growth inhibitory concentration) in MCF-7: delineated from MTT growth curves
Method in brief: as §1

[5] = tested on: BCA2 low/− cells (MDA-MB-231 or MCF10A); assay: MTT assay, BCA2 low/negative cells as a group; format: cell-based, human; conditions: active if IC50 <10 μM
Method in brief: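 MDA-MB-231 (BCA2 low/−, ER −) was grown in RPMI 1640 with 10% heat-inactivated FBS, and normal MCF10A mammary epithelial cells in MEGM, both at 37 °C and 5% CO2. Exponentially growing cells received test compound at 0.00001–10 μM for 72 h, followed by MTT read-out. IC50 values came from growth curves, with triplicate wells and three independent experiments (mean ± SD).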

[6] = tested on: BCA2+ cells (MCF-7, T47D, MDA-MB-231/ER); assay: MTT assay, BCA2-positive breast cancer cell lines as a group; format: cell-based, human; conditions: active if IC50 <10 μM
Method in brief: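 MCF-7, T47D and MDA-MB-231/ER (a stable ERα-transfected, G418-selected clone of MDA-MB-231 kept in 1mg/mL G418) were grown in RPMI 1640 with 10% heat-inactivated FBS at 37 °C and 5% CO2. Exponentially growing cells were exposed to test compound at 0.00001–10 μM for 72 h, and growth was read by MTT. IC50 values came from growth curves, with triplicate wells and three independent experiments (mean ± SD).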

ALDH1 = target: T1, ALDH1 (Homo sapiens, UniProt P00352); assay: ALDH1 inhibition in K562 cells; format: cell-based; conditions: for ALDH-inhibitory activity (in words): K562 cells, 15 μM
T1 sequence (P00352 2-501 limits assumed): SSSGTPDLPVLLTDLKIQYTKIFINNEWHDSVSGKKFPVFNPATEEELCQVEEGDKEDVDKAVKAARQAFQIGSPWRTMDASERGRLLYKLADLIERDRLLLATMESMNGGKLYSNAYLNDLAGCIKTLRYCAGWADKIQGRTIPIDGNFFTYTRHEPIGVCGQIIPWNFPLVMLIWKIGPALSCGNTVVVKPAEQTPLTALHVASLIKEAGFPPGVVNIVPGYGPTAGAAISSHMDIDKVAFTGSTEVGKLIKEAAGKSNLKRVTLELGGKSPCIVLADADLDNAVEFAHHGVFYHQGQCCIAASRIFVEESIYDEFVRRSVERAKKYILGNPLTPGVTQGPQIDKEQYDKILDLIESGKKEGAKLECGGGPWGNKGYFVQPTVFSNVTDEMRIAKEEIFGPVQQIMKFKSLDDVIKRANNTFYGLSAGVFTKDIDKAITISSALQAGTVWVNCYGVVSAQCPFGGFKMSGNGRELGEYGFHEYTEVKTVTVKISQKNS

MDA-MB-231 cells = assay: MTT proliferation assay, MDA-MB-231; format: cell-based; conditions: Homo sapiens, MDA-MB-231, 72 h, read-out: Mean IC50 ±SD in MDA-MB-231
Method in brief: as §1

recombinant wild type human BCA2, sequence (Q9Y4L5 whole entry): as the sequence (Q9Y4L5 whole entry) above

Inhibition of autoubiquitination of recombinant BCA2 [3]	ALDH-inhibitory activity (in words) (ALDH1)	IC50 (MDA-MB-231 cells)	ALDH+ K562 cells (%) (ALDH1; compound 15 μM, 45 min at 37 °C)	SMILES	Growth inhibitory activity in presence of zinc chloride (MCF-7 cells [1])	Oral bioavailability [2]	BCA2 protein levels in MCF-7 cells (BCA2)	Mean IC50 ±SD in T47D (T47D cells)	Mean IC50 ±SD in MCF-7 (MCF-7 cells [4])	IC100 (100% growth inhibitory concentration) in MCF-7 (MCF-7 cells [4])	Activity in BCA2 low/− cells [5]	Activity in BCA2+ cells [6]	Effect on the growth of MCF-7 cells (MCF-7 cells [1]; zinc chloride alone)
abolish the autoubiquitination activity				CCN(CC)C(=S)SSC(=S)N(CC)CC [Compound 1, bis(diethylaminothiocarbonyl)-disulfide, reference compound]	completely abolished	> 80%							
				C1CN(SSN2CCOCC2)CCO1 [Compound 4, 4,4′-dithiodimorpholine]							inactive	inactive	
abolish the autoubiquitination activity	lack ALDH-inhibitory activity			CCCCCCSSC(=S)N(CC)CC [Compound 5d, Hexyl diethylcarbamo(dithioperoxo)thioate]	completely abolished		marked reduction	submicromolar	submicromolar	1 µM	inactive	active	
abolish the autoubiquitination activity	lack ALDH-inhibitory activity	> 10 µM	36.9 ± 3.15%	CCN(CC)C(=S)SSCCO [Compound 5f, 2-Hydroxyethyl diethylcarbamo(dithioperoxo)thioate]				submicromolar	submicromolar		inactive	active	
				[Cl-].[Cl-].[Zn+2] [Zinc chloride, zinc (II) chloride]									no effect

SMILES	Inhibition of autoubiquitination of recombinant BCA2 [3]	ALDH-inhibitory activity (in words) (ALDH1)	IC50 (MDA-MB-231 cells)	ALDH+ K562 cells (%) (ALDH1; compound 15 μM, 45 min at 37 °C)	Growth inhibitory activity in presence of zinc chloride (MCF-7 cells [1])	Oral bioavailability [2]	BCA2 protein levels in MCF-7 cells (BCA2)	Mean IC50 ±SD in T47D (T47D cells)	Mean IC50 ±SD in MCF-7 (MCF-7 cells [4])	IC100 (100% growth inhibitory concentration) in MCF-7 (MCF-7 cells [4])	Activity in BCA2 low/− cells [5]	Activity in BCA2+ cells [6]	Effect on the growth of MCF-7 cells (MCF-7 cells [1]; zinc chloride alone)
S=C(SSC(=S)N1CCCCC1)N1CCCCC1 [Compound 3a, Bis(piperidinylthiocarbonyl)disulfide]	abolish the autoubiquitination activity				completely abolished		marked reduction	submicromolar	submicromolar	0.25 µM			
S=C(SSC(=S)N1CCCC1)N1CCCC1 [Compound 3c, Bis(pyrrolidinylthiocarbonyl)disulfide]	abolish the autoubiquitination activity							submicromolar	submicromolar				

Source: PMC2848690 (Journal of medicinal chemistry, 2010)
